According to ChEMBL document CHEMBL4229380, “Arylureas derived from colchicine: Enhancement of colchicine oncogene downregulation activity” (Eur J Med Chem, 2018):

Experiments:
HEK293 = assay: Antiproliferative activity against human HEK293 cells after 2 days by MTT assay; format: cell-based; conditions: HEK293, 48 h
Procedure, shortened: (§1)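 Cells (5×10^3 per well) in DMEM with 10% FBS, glucose, glutamine and antibiotics were exposed to serial dilutions (stocks in DMSO) for 2 days at 37 °C, 5% CO2. MTT was added for 3 h, formazan was dissolved in DMSO and absorbance read at 490 nm. Viability was taken as % of untreated cells. IC50 was read graphically from three independent experiments.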

HT-29 [1] = assay: Effect on c-MYC protein expression in human HT-29 cells assessed as c-MYC level at 1 nM after 48 hrs by ELISA; format: functional
Procedure, shortened: (§2)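 HT-29 cells (1.5×10^5 per well, 24 h pre-culture) were treated 48 h and washed in PBS. They were lysed in Tris pH 7.4 buffer with detergents, phosphatase inhibitors, PMSF and protease inhibitors. Lysates were adjusted to 200 µg/mL protein (Bradford) and total c-Myc or VEGFR-2 was measured by sandwich ELISA kit. Values are % of DMSO control, ≥3 measurements.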

HT-29 [2] = assay: Effect on VEGF gene expression in human HT-29 cells assessed as VEGF level at 1 nM after 48 hrs by RT-qPCR analysis; format: functional
Procedure, shortened: (§3)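 HT-29 cells at 70–80% confluence were seeded at 1.5×10^5 per well and left 24 h, then treated 48 h, with DMSO as control. Total RNA was extracted and VEGF-A, c-Myc and hTERT were quantified by TaqMan qPCR, normalized to β-actin and to living cell number. Results are % expression versus control, at least three measurements.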

HT-29 [3] = assay: Effect on VEGF protein expression in human HT-29 cells assessed as secreted VEGF level in culture media at 1 nM after 48 hrs by ELISA
HT-29 [4] = assay: Induction of apoptosis in human HT-29 cells assessed as viable cells at 1 nM after 48 hrs by Annexin V-FITC staining-based flow cytometric analysis (reference value: 82 +/- 1%); format: functional; conditions: HT-29, 48 h, read-out: Activity
HT-29 [5] = assay: Effect on c-MYC gene expression in human HT-29 cells assessed as c-MYC level at 1 nM after 48 hrs by RT-qPCR analysis; format: functional; procedure, shortened: as §3
HT-29 [6] = assay: Effect on VEGFR2 protein expression in human HT-29 cells assessed as VEGFR2 level at 1 nM after 48 hrs by ELISA; format: functional; procedure, shortened: as §2
MCF7 = assay: Antiproliferative activity against human MCF7 cells after 2 days by MTT assay; format: functional, cell-based; conditions: MCF7, 48 h; procedure, shortened: as §1
HeLa = assay: Antiproliferative activity against human HeLa cells after 2 days by MTT assay; format: functional, cell-based; conditions: 48 h; procedure, shortened: as §1
HT-29 [7] = assay: Induction of apoptosis in human HT-29 cells assessed as necrotic cells at 1 nM after 48 hrs by Annexin V-FITC staining-based flow cytometric analysis (reference value: 2 +/- 6%); format: functional
HT-29 [8] = assay: Antiproliferative activity against human HT-29 cells after 2 days by MTT assay; format: functional, cell-based; conditions: HT-29, 48 h; procedure, shortened: as §1
HT-29 [9] = assay: Effect on hTERT gene expression in human HT-29 cells assessed as hTERT level at 1 nM after 48 hrs by RT-qPCR analysis; format: functional; procedure, shortened: as §3
HT-29 [10] = assay: Induction of apoptosis in human HT-29 cells assessed as apoptotic cells at 1 nM after 48 hrs by Annexin V-FITC staining-based flow cytometric analysis (reference value: 13 +/- 3%); format: functional

Question: What does the source list for COc1cc2c(c(OC)c1OC)-c1ccc(OC)c(=O)cc1[C@@H](NC(=O)Nc1ccc(-c3ccccc3)cc1)CC2?
Answer: IC50 (HEK293): 1.7 nM; Activity (HT-29 [1]): 119%; Activity (HT-29 [2]): 72%; Activity (HT-29 [3]): 72%; viability at 0.001 µM (HT-29 [4]): 86%; Activity (HT-29 [5]): 85%; Activity (HT-29 [6]): 74%; IC50 (MCF7): 1.5 nM; IC50 (HeLa): 12 nM; Activity (HT-29 [7]): 3%; IC50 (HT-29 [8]): 1.2 nM; Activity (HT-29 [9]): 60%; Activity (HT-29 [10]): 11%
